Bioassay records from PubChem.
tolC growth inh – E. coli tolC mutant growth inhibition; E. coli BW25113 tolC mutant growth, OD615; growth inhibition, % at 10 µM (by protocol); hit rate 2.2% among 65,000;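 active = growth inhibition at or above a cutoff equal to the mean over every tested compound plus 3 SD, cut at about 60% in these data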;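 also: growth measured after 20 h incubation at 37 °C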
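test system = E. coli BW25113 ΔtolC::kan bacteria | medium = LB with kanamycin 50 µg/mL | signal = OD at 615 nm | schedule = 37 °C, 20 h exposure | evaluation = % inhibition of E. coli growth | compound dosing = one dose of 10 µM final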
Jurkat viability – reduces viability or proliferation of Jurkat cells | Jurkat E6.1 viability, ATP luminescence, 48 h | inhibition, % at 4 µM | hit rate 1.2% among 56,000;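 active = inhibition above the mean inhibition of all tested compounds plus 3 SD, cut at about 28% in these data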
Lung fibro prol – blocks proliferation of human lung fibroblasts; LL 47 human lung fibroblast viability, ATP luminescence; active compounds read low; viability, % at 10 µM; hit rate 1.1% among 85,000; AID 719;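 active = viability at or below 50% in the single dose screen; inactive = viability above 50%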;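 also: compound exposure lasted 72 h before the ATP readout; 100% = median luminescence of untreated cell-only wells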
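Material: human LL 47 lung fibroblast cells; quantity: 1,150 cells/well; medium: IMEM plus 15% FBS; doses: 0.1% DMSO in all compound wells; timing: overnight attachment after seeding, then 72 h compound exposure at 37 °C; detection: CellTiter-Glo luminescence; measure: % viability of median cell-only signal; controls: cell-only wells, no compound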
H69AR growth 86K – growth inhibitors of human H69AR lung tumor cells; H69AR lung tumor viability, ATP luminescence, 72 h; active compounds read low; viability, % at 10 µM; hit rate 6% among 85,000; AID 598;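 active = viability at or below 40%; inactive = viability above 40%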;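 also: multidrug resistant small cell line overexpressing MRP-1 efflux transporter; 100% = mean luminescence of untreated control wells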
HUVEC inhibit – human endothelial cell proliferation inhibition; viability, % at 10 µM (by protocol); hit rate 1.1% among 86,000; HUVEC proliferation, CellTiter-Glo luminescence, 72 h; active compounds read low; AID 648;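 active = viability at or below 30%; inactive = viability above 30%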;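 also: 100% = median luminescence of DMSO-only cell control wells on each plate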
E coli WT exp – E. coli BW25113 growth inhibition, expanded screen | OD600 absorbance | growth inhibition, % at 100 µM | hit rate 0.15% among 98,000 | AID 710;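 active = growth inhibition above about 50% at one test dose, limit read from the data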;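 also: growth measured after 20 h incubation at 37 °C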
An asterisk follows results filed as active; / = no result shown. Rows were chosen to be rich in hits. Some 6.4% of all compounds tested hit in one or more screens of this group.

SMILES	tolC growth inh	Jurkat viability	Lung fibro prol	H69AR growth 86K	HUVEC inhibit	E coli WT exp
COc1ccccc1NC(=O)c1ccc(-c2ccc(Br)cc2)o1	/	/	79	19*	56	-10
CCc1nc(N2CCCCC2C)c2oc3ccccc3c2n1 (stereo not drawn)	100*	-3	68	22*	44	9
CCn1c(Cn2nnc(-c3ccccc3)n2)nnc1SCc1ccc(Cl)c(Cl)c1	73*	-7	106	59	83	-30
CCn1c(=S)sc2c(=O)n(-c3ccccc3)c(SC)nc21	49	/	102	61	94	-6
COc1ccc(C(=O)C(CN2CCOCC2)c2ccccc2)cc1 (stereo not drawn)	/	/	11*	0.5*	71	16
Cc1ccc2nc(N3CCN(C(=O)c4cccs4)CC3)c(C#N)cc2c1	19	5	95	63	89	-4
COc1ccccc1-c1cc(C(=O)N2CCN(c3ccccc3OC)CC2)no1	64*	16	97	28*	77	-8
Cc1onc(-c2ccccc2Cl)c1C(=O)N1CCN(c2ccccc2)CC1	11	0	93	20*	99	5
Cc1cc2nc(NC3=NCN(Cc4ccc5c(c4)OCO5)CN3)nc(C)c2cc1C	54	11	49*	23*	33	/
COc1ccccc1N1CCN(C(=O)c2cnn3cccnc23)CC1	-20	11	95	80	101	-3
Cc1cc2nc(SCCOC(=O)Nc3ccc(Cl)cc3)nc(C)c2cc1C	/	/	/	/	/	-10
CCC(c1nnnn1C1CCCC1)N(Cc1cccs1)Cc1cc2cc(C)ccc2[nH]c1=O (stereo not drawn)	17	-1	74	4.2*	51	-11
O=C1C2C3C=CC(C3=C(c3ccccc3)c3ccccc3)C2C(=O)N1Cc1ccccc1 (stereo not drawn)	/	/	95	97	83	-12
O=C(Cn1cccc1C(=O)c1ccccc1)NCc1cccs1	2	-1	98	89	96	-1
CCOC(=O)Cn1c(=O)c2c(nc(Br)n2Cc2ccc(Cl)cc2)n(C)c1=O	-7	-6	87	85	92	/
COC(=O)c1cc(Br)c(=O)n(-c2ccc(C(C)=O)cc2)c1	-9	-2	101	95	96	/
Cc1cc2c3c(c1)C1(C(=O)N3C(C)(C)CC2C)C(C#N)=C(N)Oc2cc(O)ccc21 (stereo not drawn)	68*	2	98	50	59	0
CC(=O)Nc1ccc(Oc2ccc(-c3noc(C)n3)cc2)cc1	/	/	103	106	95	8
Nc1nnc(C(c2ccccc2)c2ccccc2)s1	/	/	97	89	103	-1
CCCCCOC(=O)CSc1nnc(-c2ccccc2)c(=O)[nH]1	23	-2	/	/	/	-13
c1coc(-c2nc3c([nH]2)CCc2nonc2-3)c1	/	/	99	94	107	19
Cc1onc(-c2ccccc2Cl)c1C(=O)N1CCN(c2cccc(Cl)c2)CC1	9	61*	54	28*	52	4
CCn1cc(C(=O)NCc2ccc3c(c2)OCO3)c(=O)c2cc(F)c(N3CCN(C(=O)c4ccco4)CC3)cc21	/	/	86	0.1*	16*	73*
Cc1nc(NC2=NCN(CCCN3CCOCC3)CN2)nc2c(C)cccc12	17	-3	28*	2.3*	45	35
CCC1=NNc2cccc3c(OC)ccc1c23	/	/	3.8*	98	21*	-6
SMILES	tolC growth inh	Jurkat viability	Lung fibro prol	H69AR growth 86K	HUVEC inhibit	E coli WT exp
COc1ccccc1NC(=O)Nc1c(C)n(C)n(-c2ccccc2)c1=O	-10	-8	102	32*	94	1
O=C(O)CCC(C(=O)O)n1c(O)c(C2=c3ccccc3=NC2=O)sc1=S (stereo not drawn)	-9	5	93	93	85	1
O=S1(=O)C=C(SCc2cccc(Cl)c2)Nc2ccccc21	/	/	/	/	/	4
CCCCCCn1c(SCC(=O)Nc2cc(C)on2)nc2ccccc2c1=O	-3	3	64	7.0*	60	-4
Nc1nnnn1/N=C/c1cccc(OCc2ccccc2Cl)c1	/	/	88	72	17*	/
CCC(CC)C1C(C#N)=C(N)Oc2n[nH]c(-c3ccccc3)c21 (stereo not drawn)	/	/	76	36*	71	-8
C=CCn1c(C(C)NC(=O)COC)nc2ccccc21 (stereo not drawn)	3	-2	102	106	102	-3
